{
  "source": "paper PMC5014782",
  "about": "(Diabetes Therapy, 2016)",
  "key": {"[1]": {"system": "patients with type 2 diabetes mellitus", "test": "Exposure–response analysis for efficacy", "type": "in vivo, human", "settings": "for Target of the maximal response for FPG and HbA1c obtained: after 24 weeks", "procedure,_shortened": "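NONMEM population PK/PD turnover model fitted to 25,361 FPG and 22,012 HbA1c values from 4065 patients, placebo arms included, in three Phase II and four Phase III trials of ≥12 weeks. AUCss drives FPG elimination through a non-linear Emax term, and FPG changes drive HbA1c production. Steady-state baseline assumed. Covariates on Gmax include eGFR and baseline FPG. Precision checked by bootstrap.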"}, "[2]": {"settings": "Japanese patients with T2DM and renal impairment; subjects with renal impairment; cited from earlier work"}, "[3]": {"system": "patients with type 2 diabetes mellitus", "test": "Exposure–response analysis for safety/tolerability", "type": "in vivo, human", "settings": "empagliflozin therapy compared with placebo-treated patients; OR (95% CI)", "procedure,_shortened": "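Logistic regression (R glm, binomial, logit link) of dichotomous patient-level adverse-event endpoints, each counted as any event during study. Endpoints: confirmed hypoglycemia (plasma glucose <3.9 mM and/or assistance required), and UTI, genital infection and volume depletion defined by 73, 89 and 8 preferred terms. Covariates enter additively with steady-state AUC relative to reference. Odds ratios computed for empagliflozin treatment.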"}, "[4]": {"test": "Population pharmacokinetic analysis", "type": "in vivo, human", "procedure,_shortened": "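NONMEM 7.2 two-compartment model with lagged first-order absorption (lag fixed at 0.5 h) and first-order elimination. Fitted to 12,503 plasma concentrations from 2761 patients given oral doses of 1–100 mg once daily in ten Phase I–III studies; placebo excluded and first-hour samples dropped. eGFR by the MDRD formula, with a reference patient at eGFR 100 mL/min/1.73 m2. Bootstrap precision check.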"}, "[5]": {"system": "patients with type 2 diabetes mellitus", "type": "in vivo, human", "settings": "24 weeks, median (2.5th, 97.5th percentile)"}, "[6]": {"system": "patients with type 2 diabetes mellitus", "settings": "cited from earlier work; for Placebo-corrected reduction in HbA1c / Reduction in FPG: Phase III"}, "[7]": {"settings": "eGFR 15 mL/min/1.73 m^2 vs reference patient with eGFR 100 mL/min/1.73 m^2"}},
  "note": "Entries after “also recorded” stand apart in the source; their conditions may differ. Where two headings read alike, the source gives them in different places. Marks after values point to notes of the source that are not given here.",
  "data": [
    {"smiles": "OC[C@H]1O[C@@H](c2ccc(Cl)c(Cc3ccc(O[C@H]4CCOC4)cc3)c2)[C@H](O)[C@@H](O)[C@@H]1O", "note": "[empagliflozin]", "values": [
      {"measurement": "Target of the maximal response for FPG and HbA1c obtained", "setting": "[1]; once daily dose of approximately 10 mg", "value": 80, "unit": "%"},
      {"measurement": "Target of the maximal response for FPG and HbA1c obtained", "setting": "[1]; once daily dose of approximately 25 mg", "value": 90, "unit": "%"},
      {"measurement": "Efficacy (effect on FPG) maintained in renal impairment", "setting": "[1]; eGFR as low as 30 mL/min/1.73 m^2", "value": "nearly half the maximal effect"},
      {"measurement": "Once daily dose whose median exposure corresponds to AUC50", "setting": "[1]; once daily dose", "value": "around 3 mg"},
      {"measurement": "Increase in exposure for patients with renal impairment", "setting": "[2]", "value": "less than twofold"},
      {"measurement": "OR for UTI", "setting": "[3]", "value": "0.941 (0.687, 1.29)"},
      {"measurement": "OR for genital infection", "setting": "[3]", "value": "5.08 (2.77, 9.34)"},
      {"measurement": "OR for hypoglycemia", "setting": "[3]", "value": "1.11 (0.811, 1.52)"},
      {"measurement": "OR for volume depletion", "setting": "[3]", "value": "1.44 (0.517, 4.01)"},
      {"measurement": "Increase in typical AUCss", "setting": "[4]; [7]", "value": 88.1, "unit": "%"},
      {"measurement": "Reduction in CL/F", "setting": "[4]; [7]", "value": 46.8, "unit": "%"},
      {"measurement": "Increase in typical AUCss", "setting": "[4]; eGFR 30 mL/min/1.73 m^2 vs reference patient with eGFR 100 mL/min/1.73 m^2", "value": 49.2, "unit": "%"},
      {"measurement": "Increase in typical AUCss", "setting": "[4]; eGFR 60 mL/min/1.73 m^2 vs reference patient with eGFR 100 mL/min/1.73 m^2", "value": 18.5, "unit": "%"},
      {"measurement": "Increase in mean AUCss", "setting": "[4]; eGFR ≥60 mL/min/1.73 m^2 vs reference eGFR 100 mL/min/1.73 m^2", "value": "≤ 20", "unit": "%"},
      {"measurement": "Vd/F", "setting": "[4]; human, plasma, oral", "value": 3.14, "unit": "L"},
      {"measurement": "Increase in exposure (AUCss) in renal impairment", "setting": "[4]; patients with (severe) renal impairment", "value": "less than twofold increase in exposure; also recorded: increased less than twofold; also recorded: increase in exposure less than twofold"},
      {"measurement": "first-order ka", "setting": "[4]; typical value given the reference covariates", "value": 0.196, "unit": "L/h"},
      {"measurement": "Median change from baseline in glycated hemoglobin, Observed", "setting": "[5]; 10 mg, eGFR 30–60 mL/min/1.73 m^2 (study 10), five patients", "value": "−0.90 (−1.81, 0.12)^a"},
      {"measurement": "Median change from baseline in glycated hemoglobin, Observed", "setting": "[5]; 10 mg, eGFR 45–60 mL/min/1.73 m^2 (study 10), five patients", "value": "−0.90 (−1.81, 0.12)^a"},
      {"measurement": "Median change from baseline in glycated hemoglobin, Observed", "setting": "[5]; 10 mg, eGFR 60–90 mL/min/1.73 m^2 (study 10)", "value": "−0.40 (−1.70, 0.76)"},
      {"measurement": "Median change from baseline in glycated hemoglobin, Observed", "setting": "[5]; 10 mg, elderly (75–85 years)", "value": "−0.65 (−2.44, 0.40)"},
      {"measurement": "Median change from baseline in glycated hemoglobin, Observed", "setting": "[5]; 25 mg, eGFR 30–45 mL/min/1.73 m^2 (study 10)", "value": "−0.30 (−1.83, 1.43)"},
      {"measurement": "Median change from baseline in glycated hemoglobin, Observed", "setting": "[5]; 25 mg, eGFR 30–60 mL/min/1.73 m^2 (study 10)", "value": "−0.40 (−2.00, 1.25)"},
      {"measurement": "Median change from baseline in glycated hemoglobin, Observed", "setting": "[5]; 25 mg, eGFR 45–60 mL/min/1.73 m^2 (study 10)", "value": "−0.40 (−1.97, 0.88)"},
      {"measurement": "Median change from baseline in glycated hemoglobin, Observed", "setting": "[5]; 25 mg, eGFR 60–90 mL/min/1.73 m^2 (study 10)", "value": "−0.70 (−1.64, 0.90)"},
      {"measurement": "Median change from baseline in glycated hemoglobin, Observed", "setting": "[5]; 25 mg, elderly (75–85 years)", "value": "−0.50 (−2.03, 0.60)"},
      {"measurement": "Placebo-corrected reduction in HbA1c", "setting": "[6]; add-on therapy, 10 mg", "value": "−0.4% to −0.7%"},
      {"measurement": "Reduction in FPG", "setting": "[6]; add-on therapy, 10 mg", "value": "−0.9 to −1.5", "unit": "mM"},
      {"measurement": "Placebo-corrected reduction in HbA1c", "setting": "[6]; add-on therapy, 25 mg", "value": "−0.5% to −0.7%"},
      {"measurement": "Reduction in FPG", "setting": "[6]; add-on therapy, 25 mg", "value": "−1.2 to −1.8", "unit": "mM"},
      {"measurement": "Placebo-corrected reduction in HbA1c", "setting": "[6]; monotherapy, 10 mg", "value": "−0.7", "unit": "%"},
      {"measurement": "Reduction in FPG", "setting": "[6]; monotherapy, 10 mg", "value": -1.7, "unit": "mM"},
      {"measurement": "Placebo-corrected reduction in HbA1c", "setting": "[6]; monotherapy, 25 mg", "value": "−0.9", "unit": "%"},
      {"measurement": "Reduction in FPG", "setting": "[6]; monotherapy, 25 mg", "value": -2.0, "unit": "mM"},
      {"measurement": "Effect on HbA1c as add-on to existing antidiabetic therapy", "setting": "[6]; patients with T2DM and stage 2 or 3 CKD", "value": "significant reductions in HbA1c"},
      {"measurement": "Effect on HbA1c", "setting": "[6]; patients with severe renal impairment (stage 4 CKD)", "value": "no reduction in HbA1c was observed"}
    ]}
  ]
}
